According to ChEMBL document CHEMBL1133924, “Inhibitors of bacterial enoyl acyl carrier protein reductase (FabI): 2,9-disubstituted 1,2,3,4-tetrahydropyrido[3,4-b]indoles as potential antibacterial agents” (Bioorg Med Chem Lett, 2001):
Values after ≈ are worked out from the molar mass of the structure shown.

Columns and labels:
[1] = target: T1, Enoyl-[acyl-carrier-protein] reductase [NADH] FabI (Escherichia coli K-12, UniProt P0AEK4); assay: Antibacterial activity against Escherichia coli FabI
T1 sequence (P0AEK4 whole entry): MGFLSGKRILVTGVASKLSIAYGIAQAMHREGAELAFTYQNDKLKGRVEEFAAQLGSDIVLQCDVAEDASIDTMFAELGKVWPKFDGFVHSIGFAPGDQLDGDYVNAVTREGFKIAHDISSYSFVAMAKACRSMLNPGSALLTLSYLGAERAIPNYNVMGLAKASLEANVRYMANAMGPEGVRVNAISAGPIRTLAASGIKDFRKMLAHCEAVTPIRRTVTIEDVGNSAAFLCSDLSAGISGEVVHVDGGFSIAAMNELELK

[2] = target: T2, Enoyl-[acyl-carrier-protein] reductase [NADPH] FabI (Staphylococcus aureus, UniProt Q6GI75); assay: Antibacterial activity against Staphylococcus aureus FabI
T2 sequence (Q6GI75 whole entry): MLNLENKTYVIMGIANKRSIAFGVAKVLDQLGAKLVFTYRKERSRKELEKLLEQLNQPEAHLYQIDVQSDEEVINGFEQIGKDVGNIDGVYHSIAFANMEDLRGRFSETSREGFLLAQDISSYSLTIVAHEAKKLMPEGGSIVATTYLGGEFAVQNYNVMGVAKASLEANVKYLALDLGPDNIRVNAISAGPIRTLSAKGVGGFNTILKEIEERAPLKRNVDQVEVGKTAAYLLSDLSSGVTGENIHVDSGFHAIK

Moraxella catarrhalis = assay: In vitro antibacterial activity against Moraxella catarrhalis 1502 FabI
Summary of the method: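 Broth microdilution MIC in cation-adjusted Mueller–Hinton broth. Compounds were dissolved in DMSO, diluted 1:10 in water, then serially diluted. Each well received about 1×10⁶ cfu/mL inoculum. Plates were incubated at 35 °C in ambient air for 18–24 h.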

Staphylococcus aureus = assay: In vitro antibacterial activity against Staphylococcus aureus FabI
Escherichia coli = assay: In vitro antibacterial activity against Escherichia coli FabI
[3] = target: T1, Enoyl-[acyl-carrier-protein] reductase [NADH] FabI; assay: Antibacterial activity against Escherichia coli Enoyl-[acyl-carrier-protein] reductase was determined

SMILES	IC50 [1] [µM]	IC50 [2] [µM]	MIC (Moraxella catarrhalis) [µg/mL]	MIC (Staphylococcus aureus) [µg/mL]	MIC (Escherichia coli) [µg/mL]	IC50 [3] [µM]
O=C(c1ccc(Cl)cc1Cl)N1CCc2c(n(Cc3ccc(O)cc3)c3ccccc23)C1	35.8	1.8	–	–	–	–
O=C(c1ccc(O)cc1)N1CCc2c(c3ccccc3n2Cc2ccc(O)cc2)C1	–	32.4	–	–	–	–
O=C(c1cccc(O)c1)N1CCc2c(n(Cc3ccc(O)cc3)c3ccccc23)C1	> 50	3.4	–	–	–	–
CCCCc1ccc(C(=O)N2CCc3c(n(Cc4ccc(O)cc4)c4ccccc34)C2)cc1	> 50	0.51	–	–	–	–
O=C(c1ccc(Cl)cc1)N1CCc2c(n(Cc3ccc(O)cc3)c3ccccc23)C1	16.8	0.18	> 64	4 (≈ 9.59 µM)	> 64	–
CS(=O)(=O)c1ccc(Cn2c3c(c4ccccc42)CCN(C(=O)c2ccc(O)cc2)C3)cc1	4.5	0.33	–	–	–	–
Nc1ccc(Cn2c3c(c4ccccc42)CCN(C(=O)c2ccc(O)cc2)C3)cc1	21.4	0.67	–	–	–	–
COc1ccc(C(=O)N2CCc3c(n(Cc4ccc(O)cc4)c4ccccc34)C2)cc1	35.5	0.37	–	–	–	–
Nc1ccc(C(=O)N2CCc3c(n(Cc4ccc(O)cc4)c4ccccc34)C2)cc1	4	1	–	–	–	–
O=C(c1ccc(O)cc1)N1CCc2c([nH]c3ccccc23)C1c1ccc(O)cc1 (configuration not stated)	–	28.1	–	–	–	–
Cc1ccc(C(=O)N2CCc3c(n(Cc4ccc(O)cc4)c4ccccc34)C2)cc1	5.2	0.24	> 64	0.5 (≈ 1.26 µM)	> 64	–
COC(=O)CCCCn1c2c(c3ccccc31)CCN(C(=O)c1ccc(O)cc1)C2	–	–	–	–	–	26.8
O=C(c1ccc(O)cc1)N1CCc2c(n(Cc3ccccc3)c3ccccc23)C1	–	–	–	–	–	27
CNc1ccc(C(=O)N2CCc3c(n(Cc4ccc(O)cc4)c4ccccc34)C2)cc1	38.6	2.1	–	–	–	–
Oc1cc(Cl)ccc1Oc1ccc(Cl)cc1Cl	–	–	0.06 (≈ 0.207 µM)	0.03 (≈ 0.104 µM)	4 (≈ 13.8 µM)	–
O=C(c1ccccc1O)N1CCc2c(n(Cc3ccc(O)cc3)c3ccccc23)C1	4.3	0.72	8 (≈ 20.1 µM)	4 (≈ 10 µM)	> 64	–
Cn1c2c(c3ccccc31)CCN(C(=O)c1ccc(O)cc1)C2	–	–	–	–	–	11

SMILES	IC50 [1] [µM]	IC50 [2] [µM]	MIC (Moraxella catarrhalis) [µg/mL]	MIC (Staphylococcus aureus) [µg/mL]	MIC (Escherichia coli) [µg/mL]	IC50 [3] [µM]
O=C(O)c1ccc(Cn2c3c(c4ccccc42)CCN(C(=O)c2ccc(O)cc2)C3)cc1	> 50	8.7	–	–	–	–
O=C(c1ccc(Cl)cc1O)N1CCc2c(n(Cc3ccc(O)cc3)c3ccccc23)C1	6.1	0.16	2 (≈ 4.62 µM)	1 (≈ 2.31 µM)	> 64	–
Cc1cc(C(=O)N2CCc3c(n(Cc4ccc(O)cc4)c4ccccc34)C2)ccc1O	4.4	0.18	8 (≈ 19.4 µM)	1 (≈ 2.42 µM)	> 64	–
COC(=O)c1ccc(C(=O)N2CCc3c(n(Cc4ccc(O)cc4)c4ccccc34)C2)cc1	> 50	2	–	–	–	–
Cc1ccc(C(=O)N2CCc3c(n(Cc4ccc(O)cc4)c4ccccc34)C2)c(O)c1	8.2	0.12	4 (≈ 9.7 µM)	1 (≈ 2.42 µM)	> 64	–
O=C(c1ccc(O)cc1)N1CCc2c(n(Cc3cccc(O)c3)c3ccccc23)C1	–	–	–	–	–	8.8
CN(Cc1cc2ccccc2n1Cc1ccc(O)cc1)C(=O)c1ccc(O)cc1	–	1	–	–	–	–
O=C(c1ccccc1)N1CCc2c(n(Cc3ccc(O)cc3)c3ccccc23)C1	2.7	0.49	–	–	–	–
Cc1cc(C(=O)N2CCc3c(n(Cc4ccc(O)cc4)c4ccccc34)C2)cc(C)c1O	23	2.9	–	–	–	–
O=C(c1ccc(O)cc1)N1CCc2c(n(Cc3ccc(F)cc3)c3ccccc23)C1	4.2	0.25	–	–	–	–
O=C(c1ccc(O)c(Cl)c1)N1CCc2c(n(Cc3ccc(O)cc3)c3ccccc23)C1	3.4	0.16	4 (≈ 9.24 µM)	1 (≈ 2.31 µM)	> 64	–
COC(=O)Cn1c2c(c3ccccc31)CCN(C(=O)c1ccc(O)cc1)C2	–	–	–	–	–	34.9
O=C(c1ccc(O)cc1)N1CCc2c(n(Cc3ccc(O)cc3)c3ccccc23)C1	4.2	0.11	8 (≈ 20.1 µM)	0.5 (≈ 1.25 µM)	> 64	–
O=C(c1ccc(O)cc1)N1CCc2c([nH]c3ccccc23)C1	–	–	–	–	–	18
Cc1cc(O)c(C)c(O)c1C(=O)N1CCc2c(n(Cc3ccc(O)cc3)c3ccccc23)C1	> 50	> 50	–	–	–	–
O=C(c1cc(Cl)cc(Cl)c1O)N1CCc2c(n(Cc3ccc(O)cc3)c3ccccc23)C1	9.9	1.8	–	–	–	–
